Bioassay records (PubChem)
Dynein cargo inh – blocks dynein driven cargo transport along microtubules; AID 1381; 220,000 compounds, 0.47% hits; z-score, hits read low; 3617.4 mouse cells, GR-EGFP nuclear translocation imaging; test concentration mostly 20 µM; stimulated with dexamethasone, 1 µM; stronger effect = lower value;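 active means plate z-score of nuclear minus cytoplasmic receptor signal below a set negative limit, without overly bright fluorescence or cell loss, cut at about -3.5 in these data, passing the limit was not always enough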;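 further: z-score of nuclear minus cytoplasmic ring GR-EGFP intensity difference per well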
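Buffer or medium – tet-free medium with charcoal-stripped serum · Signal – automated 10x imaging of fixed Hoechst-stained cells · Also added – dexamethasone agonist, 1.0 µM final, for 30 min · Incubation – induction 48 h, compound 1 h, agonist 30 min · Read-out – GR-EGFP nuclear translocation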
bCat nuc transl – alters nuclear translocation of beta-catenin in HeLa cells; immunofluorescence imaging; 190,000 compounds, 0.3% hits; nuclear translocation activity, % at 5 µM;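 active means nuclear translocation activity above 50% at 5 µM, with a well cell count of 50 or more; inconclusive means wells under 50 cells across six images, flagged as toxic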;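 further: per-cell ratio of nuclear to cytoplasmic median beta-catenin stain intensity; plate controls were DMSO negative control for no effect and GSK-3 inhibitor IX positive control for full effect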
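System: Human HeLa cells, endogenous beta-catenin | Compound dosing: 5 µM primary, 0.02–20 µM confirmation | Timing: 24 h compound exposure at 37°C, 5% CO2 | Measured by: Fluorescence imaging of beta-catenin antibody stain plus DAPI | Read-out basis: % activation of per-cell nuclear versus cytoplasmic median beta-catenin signal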
Insulin prom up – MIN6 insulin promoter up-regulation; MIN6 insulin promoter-GFP reporter, high-content imaging; stronger effect = higher value; z-score at 5 µM; 190,000 compounds, 0.3% hits;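 active means z-score above 3 at 5 µM with at least 500 cells counted in the well; inconclusive means wells under 500 cells, flagged as cytotoxic or low count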
MT stabilize HCS – microtubule stabilizers in HeLa cells; HeLa tubulin immunostaining HCS, 24 h; share of cells brighter than vehicle mean+2SD; 200,000 compounds, 0.83% hits; % tubulin-high responders, % at 10 µM; AID 2205;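 active means plate Z-score above 3 for both tubulin-high and condensed-nucleus cell shares, with cell loss under 80%, at 10 µM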;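 further: anti alpha tubulin signal scored within the nucleus-defined area of each cell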
Autophagy mod – autophagy modulation, high-content screen; 190,000 compounds, 0.98% hits; MEF GFP-LC3 puncta imaging; test concentration mostly 10 µM; calls only at 10 µM (by protocol);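 active means percentage of spot-positive cells more than 3 SD above its plate mean, without a fluorescence outlier flag or 80% toxicity; inconclusive means no clear call, values can overlap the other calls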;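 further: spot-positive cell cutoff set from DMSO-treated cells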
Dynein inh conf – dynein cargo transport inhibition, confirmation | 3617.4 GR-EGFP nuclear translocation imaging, dexamethasone-induced | AID 463116 | calls only at 20 µM | shares compounds with Dynein cargo inh | 1,000 compounds, 69% hits;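 active means inhibition of receptor movement into the nucleus at or above a set limit in both runs, with normal cell brightness and cell count; inconclusive means limit reached in only one run, brightness and count normal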;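 further: dexamethasone at 1 µM final in well for 30 min; nuclear minus cytoplasmic GR-EGFP mean intensity difference in channel 2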
* marks the source's active call; other numbers are inactive results; i = inactive; u = inconclusive; x = not tested or not shown; + = active, no number. Rows were chosen to be rich in hits. Some 2.3% of all compounds tested hit in one or more screens of this group.

SMILES | Dynein cargo inh | bCat nuc transl | Insulin prom up | MT stabilize HCS | Autophagy mod | Dynein inh conf
C/C(=N\NC(=O)C(=O)Nc1cc(C)ccc1C)c1ccncc1 | 0.118 | 1.8 | -0.58 | x | x | x
O=C(Oc1ccccc1C(=O)Nc1ccccc1)c1ccc(Br)c([N+](=O)[O-])c1 | -3.86* | x | 0.5 | 3.1 | i | i
Cc1ccccc1Nc1nnc(SCC2CCCCO2)s1 (centres undefined) | -0.215 | -1.7 | -0.76 | 3.4 | i | x
CC(=O)N1CCN(c2ccc(NC(=O)c3ccc(Br)o3)cc2Cl)CC1 | 0.556 | -1.9 | 1.41 | 2.9 | i | x
COc1ccc(C(=O)Nc2c(C(C)(C)C)nn(C)c2C(C)(C)C)cc1 | 0.494 | 0.4 | -0.33 | x | x | x
O=[N+]([O-])c1cc(S(=O)(=O)Nc2cccc(Cl)c2)ccc1N/N=C/c1ccc(N2CCOCC2)cc1 | -0.824 | -0.8 | -0.35 | x | x | x
CCN(CC)S(=O)(=O)c1ccc(/C=C/C(=O)Nc2ccc(N3CCOCC3)cc2)cc1 | 0.137 | -0.4 | -0.18 | x | x | x
Clc1nc(CN2CCCCC2)nc2sc3c(c12)CCCC3 | -3.68* | 0.5 | -0.56 | 0.1 | i | i
NCC(O)COCCC12CC3CC(CC(C3)C1)C2 (centres undefined) | 1.69 | -1.0 | 2.13 | 1.8 | i | x
COc1ccc(-c2cc(C(F)(F)F)nc(S(C)(=O)=O)n2)cc1 | -5.32* | x | -0.47 | 2.5 | i | i
Cc1cc(N2CCCC2)c(F)cc1/C=C\[N+](=O)[O-] | -3.87 | -3.2 | -0.12 | 2.6 | i | +
COc1cccc2c(SCC(=O)N/N=C/c3ccc(O)cc3O)cc(C)nc12 | -0.155 | -1.9 | 0.62 | 3.2 | i | x
COc1ccc(C(=O)CCN2CCN(c3ccccc3OC)CC2)cc1 | -4.39* | 0.0 | -0.22 | 2.6 | i | +
S=c1sc2c(Cl)ncnc2n1-c1ccccc1 | -4.03* | x | u | 1.7 | i | +
COc1ccc(NC(=O)c2oc3cc(C)c(C)cc3c2C)c(OC)c1 | -4.05* | -1.4 | -0.01 | 1.4 | i | i
Nc1nc(N)c2ncc(C(=O)CCc3ccccc3)nc2n1 | -1.33 | 0.0 | 1.36 | 3.1 | i | x
COc1ccc(N2CC(O)=C(c3nc(-c4ccc(F)cc4)cs3)C2=N)cc1OC | 0.846 | 0.6 | 0.19 | 2.4 | i | x
C=COC(=O)CSc1nc(-c2cccs2)ccc1C#N | -0.875 | -0.8 | -0.07 | 8.6 | i | x
COC(=O)C1=C(C)N(CCC2=CCCCC2)C(=O)C1 | -4.13* | x | 0.96 | 1.4 | i | i
CCOC(=O)C=C(C(=O)OCC)C(=O)OCC | -4.25* | 0.6 | -0.84 | 4.6 | i | +
O=C(CCl)Nc1cc(SCC(O)CO)cc([N+](=O)[O-])c1 (centres undefined) | -5.93* | 11.0 | u | 92.9 | + | +
CCNC(=S)N(Cc1ccco1)Cc1cc2cc3c(cc2[nH]c1=O)OCCO3 | -0.332 | x | 0.09 | 6.4 | i | x
CN(Cc1ccccc1)C(=O)CCC(=O)N(C)Cc1ccccc1 | -0.438 | -4.6 | 0.51 | 1.6 | i | x
CCCCCCc1cc2cc(C(=O)Nc3cccc(OC)c3)c(=O)oc2cc1O | 0.0252 | -1.2 | -0.06 | 4.1 | i | x
CCCCCCC(=O)N(O)C1CC(=O)N(c2ccc(F)cc2)C1=O (centres undefined) | -4.75* | -0.7 | -0.39 | x | x | +
SMILES | Dynein cargo inh | bCat nuc transl | Insulin prom up | MT stabilize HCS | Autophagy mod | Dynein inh conf
COC(=O)c1cn(NC(=O)c2cc([N+](=O)[O-])ccc2F)c(=O)c2ccccc12 | -3.9* | 2.7 | -0.21 | 3.5 | i | +
Cc1cc(=O)oc2cc(NC(=O)CC3(CC(=O)O)CCCC3)ccc12 | 0.95 | 1.1 | x | x | x | x
O=C(O)c1ccc(NC2=C/C(=N/S(=O)(=O)c3ccccc3)c3ccccc3C2=O)cc1 | -4.23* | -1.5 | 0.72 | 1.7 | i | +
O=C1C(Cl)=C(NCCN2CCCCC2)C(=O)c2ccccc21 | -4.2* | -0.2 | u | 46.2 | i | +
COc1cc(C(=O)NNC(=S)NC(=O)/C=C/c2ccccc2)cc(OC)c1OC | 1.09 | 1.9 | -0.71 | x | x | x
COC(=O)c1ccc2c(c1)C(C)(C)C(/C=C/c1ccc(O)cc1)=[N+]2C | -3.57* | 41.2 | u | 41.0* | i | u
Cc1nc2ccccc2n1CC(=O)N1CC(=O)Nc2ccccc21 | 0.201 | -4.8 | -0.7 | 1.7 | i | x
CCN(Cc1ccccc1)c1ccc(/C=C(\C#N)c2ccccn2)cc1 | -0.137 | -0.7 | 0.33 | 4.0 | i | x
CCC(C)(C)C1CCc2[nH]nc(C(=O)N/N=C(\C)c3ccco3)c2C1 (centres undefined) | -3.81* | -1.1 | -0.19 | x | x | i
CC(C)(C)c1cnnn1-c1ccc(C(=O)CCl)cc1 | -4.09* | -0.7 | 0.63 | 3.3 | i | +
CCOC(=O)/C(=C\c1cccc(O)c1)c1nc2sc(C)c(C)c2c(=O)[nH]1 | -4.44* | 0.8 | 0.38 | 7.1 | i | +
CCOC(=O)CS(=O)(=O)c1nc(-c2ccc(F)cc2)cc(C(F)(F)F)n1 | -4.75 | 0.3 | -0.07 | 3.7 | i | +
CCOC(=O)c1c(NC(=O)/C=C\C(=O)O)sc(C)c1-c1ccccc1 | -3.52* | 0.0 | x | 6.3 | i | +
CCOC(=O)C1=C(O)c2ccccc2C(=O)/C1=C\c1ccc(CC)cc1 | -4.71 | 1.6 | 0.46 | 3.5 | i | i
COc1cc(C2Oc3ccccc3C=C2[N+](=O)[O-])cc(OC)c1OC (centres undefined) | -5.61* | 2.9 | u | x | x | +
Cc1ccc(C(C)C)c(OCc2nn(CC(=O)c3ccc(Cl)cc3)c3[n+]2CCCCC3)c1 | -6.94 | 0.0 | -4.3 | 8.5 | i | x
O=C1C2C3C=CC(CO)(O3)C2C(=O)N1c1ccc(-c2ccccc2)cc1 (centres undefined) | -4.44* | -1.9 | 0.36 | 1.9 | i | +
O=C(Cc1ccccc1)Nc1cccc(N2C(=O)C=CC2=O)c1 | -4.71* | -1.5 | 0.06 | 1.7 | i | +
CCC1Oc2ccc(C)cc2N(CC(=O)N(Cc2cccnc2)Cc2ccc(C)o2)C1=O (centres undefined) | -3.7* | -0.5 | -0.22 | 1.8 | i | u
O=C1C=CC(=O)N1CCNc1ncc(C(F)(F)F)cc1Cl | -5.45* | 0.0 | x | 4.2 | i | +
O=c1c(Cl)c(Cl)cnn1Cc1ccc(F)cc1 | -4.9* | 0.6 | 0.61 | 2.3 | i | +
Cc1ccc(N(C(=O)CCl)C(C(=O)NC2CCCCC2)c2cccnc2)cc1C (centres undefined) | -4.06* | 7.6 | x | 10.6 | + | +
O=S(=O)(CCSc1nc2ccccc2o1)c1nc2ccccc2s1 | -4.07* | x | x | 2.6 | + | +
O=C1/C(=C/c2cccnc2)CCc2c1[nH]c1ccccc21 | -0.561 | -0.4 | 0.08 | 4.2 | i | x
O=C(CCl)Nc1cn(-c2ccccc2)nc1-c1ccccc1 | 1.14 | 0.6 | -0.15 | 12.4 | i | x
CS(=O)(=O)N1N=C(c2ccccc2)CC1c1ccc2c(c1)OCO2 (centres undefined) | -7.76 | 0.4 | x | 6.4 | i | i
CC(C)(C)C(=O)Cn1ncc(Cl)c(Cl)c1=O | -6.09* | 5.1 | u | 2.8 | + | +
